The nature of series [1]: folding enthalpy; higher = less favourable; fluorescence melt of hairpins on a sequencing array, two-state fit. The note with it: sodium 0.088 M. In outline: (§1)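 In 50 mM Na-HEPES pH 8.0 containing 25 mM NaCl, hairpins from the library on a sequenced MiSeq flow cell were imaged for Cy3 fluorescence at 2.5 °C steps up to 60 °C, with Cy3 and quencher oligos annealed. After normalisation to pre-quench Cy3 and to control constructs, two-state fits with bootstrapping gave melting temperature and folding enthalpy. Four replicates were combined by inverse-variance weighting, and fitted temperatures were shifted up by 9.35 °C to match UV melts.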

Series [2] in a line: melting temperature; fluorescence melt of hairpins on a sequencing array, two-state fit, raised by 9.35 °C to match UV melts. The note with it: sodium 0.088 M. In a few lines:
as §1

As to GACCTACGAAAGTAAGTC (((.(((....))).))), the folding enthalpy in series [1] is -23.1 kcal/mol. The Tm in series [2] is 38 °C.

Regarding GACCTACGAAAGTACGTC (((.(((....))).))), the folding enthalpy in series [1] is -24.6 kcal/mol. The Tm in series [2] turned out to be 36.2 °C.

In the case of GACCTAGGAAACTAGGCC (.(((((....))))).), the folding enthalpy in series [1] is -19.3 kcal/mol. Also, the Tm in series [2] was 39.5 °C.

For GACCTCACGAAAGTGGTC (((..(((....)))))), in series [1], the folding enthalpy was -20.7 kcal/mol. For the same sequence, in series [2], the Tm was 37.4 °C.

On to GACCTCCGAAAGGAAGTC (((.(((....))).))), for which the folding enthalpy in series [1] is -26.1 kcal/mol. Further, in series [2], the Tm is 44.7 °C.

For GACCTCGGAAACGAGGCC (.(((((....))))).), the folding enthalpy in series [1] is -13 kcal/mol. For the same sequence, the Tm in series [2] came out at 55.4 °C.

With GACCTGCGAAAGCACGTC (((.(((....))).))), the folding enthalpy in series [1] was -25.4 kcal/mol. In addition, the Tm in series [2] stood at 42.8 °C.

Consider GACCTGGGAAACTGGGTC ((((..(....)..)))), for which the folding enthalpy in series [1] is -25 kcal/mol. Further, the Tm in series [2] turned out to be 44.4 °C.

Turning to GACCTTGAAAAAGGTC ((((((....)))))), the folding enthalpy in series [1] was -33.4 kcal/mol. Besides, the Tm in series [2] is 56.8 °C.

On to GACCTTGGAAACAAGGTC (((((((....))))))), for which the folding enthalpy in series [1] is -40.6 kcal/mol. Moreover, the Tm in series [2] was 63 °C.

With GACCTTGGAAACAGGGTC ((((.((....)).)))), the folding enthalpy in series [1] was -31.5 kcal/mol. Also, the Tm in series [2] amounted to 47 °C.

Turning to GACGAAGGAAACTTTGTC (((.(((....))).))), the folding enthalpy in series [1] was -28.3 kcal/mol. Moreover, in series [2], the Tm amounted to 41.6 °C.

Turning to GACGACGAAAGTCAAGTC ((((((....)))..))), in series [1], the folding enthalpy is -23.8 kcal/mol. Further, in series [2], the Tm worked out at 45.9 °C.

Consider GACGACGAAAGTCGGGTC ((((((....)))..))), for which, in series [1], the folding enthalpy was -12.8 kcal/mol. Also, the Tm in series [2] was determined as 64.1 °C.

With GACGACGGAAACGTCGCC (.(((((....))))).), the folding enthalpy in series [1] is -12.2 kcal/mol. Further, the Tm in series [2] was found to be 53.1 °C.

Consider GACGAGAAATCGTC (((((....))))), for which the folding enthalpy in series [1] was -28.1 kcal/mol. In series [2], the Tm is 51.2 °C.

Regarding GACGAGCGAAAGCTGTC (((.(((....)))))), in series [1], the folding enthalpy is -32.3 kcal/mol. Also, the Tm in series [2] was 53 °C.

As for GACGAGGGAAACCTCGCC (.(((((....))))).), the folding enthalpy in series [1] is -14.3 kcal/mol. Moreover, the Tm in series [2] turned out to be 52.3 °C.

Consider GACGAGGGAAACTTCGTC (((((.(....).))))), for which the folding enthalpy in series [1] is -40.8 kcal/mol. In addition, in series [2], the Tm was 49 °C.

As for GACGATGGAAACGTTGTC (((.(.(....).).))), in series [1], the folding enthalpy is -22.2 kcal/mol. The Tm in series [2] came out at 34 °C.

Take GACGCAGGAAACCGCGTC (((((.(....).))))): the folding enthalpy in series [1] was -37.3 kcal/mol. Moreover, the Tm in series [2] was 56.9 °C.

For GACGCAGGAAACTGCGCC (.(((((....))))).), the folding enthalpy in series [1] was -13.5 kcal/mol. In series [2], the Tm stood at 50.2 °C.

For GACGCCACGAAAGTGGTC (((..(((....)))))), the folding enthalpy in series [1] was -8.49 kcal/mol. Besides, the Tm in series [2] was 32.1 °C.

As for GACGCCGAAAGGCCCGTC ((((((....)))..))), in series [1], the folding enthalpy was -13.9 kcal/mol. Moreover, the Tm in series [2] was 37 °C.

In the case of GACGCCGAAAGGCCGGTC ((((((....)))..))), the folding enthalpy in series [1] is -15 kcal/mol. In series [2], the Tm was found to be 42.6 °C.

Regarding GACGCCGAAAGGCTGTC ((((((....))).))), in series [1], the folding enthalpy was -18.4 kcal/mol. The Tm in series [2] stood at 56.9 °C.

With GACGCCGCGAAAGCGGTC (((..(((....)))))), the folding enthalpy in series [1] was -6.05 kcal/mol. Further, in series [2], the Tm worked out at 34.8 °C.

GACGCCGGAAACGACGTC ((((.((....)).)))): in series [1], the folding enthalpy is -44.8 kcal/mol. For the same sequence, the Tm in series [2] came to 57.5 °C.

GACGCGGGAAACCACGCC (.((.((....)).)).): the folding enthalpy in series [1] is -12.4 kcal/mol. Also, in series [2], the Tm worked out at 34.6 °C.

As to GACGCGGGAAACCACGTC ((((.((....)).)))), in series [1], the folding enthalpy is -40.9 kcal/mol. In series [2], the Tm worked out at 52.1 °C.

Consider GACGCGGGAAACCGCATC ((.((((....)))).)), for which the folding enthalpy in series [1] is -13.4 kcal/mol. Moreover, the Tm in series [2] was 40.1 °C.

Regarding GACGCGGGAAACTGCGTC (((((.(....).))))), the folding enthalpy in series [1] was -35.2 kcal/mol. In series [2], the Tm came to 64 °C.

As for GACGCTACGAAAGTAGTC (((..(((....)))))), in series [1], the folding enthalpy was -13.2 kcal/mol. Further, in series [2], the Tm came out at 35.9 °C.

Regarding GACGCTCCGAAAGGAGTC (((..(((....)))))), the folding enthalpy in series [1] is -9.32 kcal/mol. In series [2], the Tm was found to be 34.5 °C.

Regarding GACGGACCGAAAGGTGTC (((..(((....)))))), in series [1], the folding enthalpy was -17.9 kcal/mol. The Tm in series [2] amounted to 41.3 °C.

GACGGAGAAATCCGTC ((((((....)))))): the folding enthalpy in series [1] was -38.5 kcal/mol. Besides, the Tm in series [2] was 59.1 °C.
